Compound activity from PubChem.
Most compounds without a hit are left out; they make up all but 6.6% or so of the library.
JNK3 inh: blocks human JNK3 kinase activity; 60,000 compounds, 0.61% hits; inhibition, % at 8 µM; AID 746; purified JNK3 kinase activity, HTS; in the data active = inhibition above about 17%;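 note: 0% = DMSO and 100% = reference inhibitor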
BAP1 inh: inhibitors of human BAP1 deubiquitinase; recombinant BAP1, Ub-AMC hydrolysis fluorescence kinetic; hits give low values; Q92560; 72,000 compounds, 0.48% hits; calls only at 20 µM;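 active = activity remaining at or below 50% of control, provided the compound also passes the data quality filters; inactive = the rest, including low values that fail the filters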;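 note: 100% = DMSO wells rate and 0% = substrate alone blank rate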
Target sequence (Q92560 whole entry, looked up): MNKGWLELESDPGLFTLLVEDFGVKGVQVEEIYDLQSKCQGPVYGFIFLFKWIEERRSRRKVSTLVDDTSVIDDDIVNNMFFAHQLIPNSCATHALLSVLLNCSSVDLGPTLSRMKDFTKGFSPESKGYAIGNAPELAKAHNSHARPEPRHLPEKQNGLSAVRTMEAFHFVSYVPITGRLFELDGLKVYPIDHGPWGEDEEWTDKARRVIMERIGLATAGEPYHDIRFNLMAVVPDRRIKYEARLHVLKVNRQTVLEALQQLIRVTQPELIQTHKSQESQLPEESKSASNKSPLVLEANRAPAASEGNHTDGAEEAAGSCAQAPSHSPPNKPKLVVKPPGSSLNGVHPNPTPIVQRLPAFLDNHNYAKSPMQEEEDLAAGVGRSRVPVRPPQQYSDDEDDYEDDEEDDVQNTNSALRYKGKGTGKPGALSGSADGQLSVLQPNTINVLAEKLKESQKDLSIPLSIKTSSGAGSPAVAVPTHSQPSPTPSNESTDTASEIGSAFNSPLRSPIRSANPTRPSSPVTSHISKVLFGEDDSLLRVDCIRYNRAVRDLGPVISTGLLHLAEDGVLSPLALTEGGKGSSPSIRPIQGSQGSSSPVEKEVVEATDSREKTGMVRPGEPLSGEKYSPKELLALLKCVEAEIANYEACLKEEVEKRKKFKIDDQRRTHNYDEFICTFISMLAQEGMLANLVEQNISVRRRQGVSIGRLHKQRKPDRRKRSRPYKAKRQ
M1 agonist: agonists of M1 muscarinic receptor; CHO-M1 cells, Fluo-4 calcium fluorescence, agonist mode; hits give high values; B-score at 10 µM; 64,000 compounds, 3% hits; AID 626;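 active = fluorescence rise, raw or as B-score row- and column-corrected plate score, outside the 99.7% band of its plate's samples, either direction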
HEK293 NFkB inh: inhibitors of the PMA/ionomycin-induced NF-kB reporter in HEK293 cells | HEK-293 NF-kB luciferase reporter, luminescence | 62,000 compounds, 0.21% hits | AID 465 | inhibition, % at 3 µM;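 active = inhibition above the mean of all tested compounds plus 3 SD, cut at about 40% in these data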;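 note: 0% = stimulated DMSO wells and 100% = 10 µM reference inhibitor 5653914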
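System: NF-kB luciferase reporter HEK-293 cells | Replication: Single test | Control set: DMSO vs reference inhibitor | Evaluation: % inhibition | Schedule: 1 h pretreatment, 16 h stimulation, 37 °C | Probe or stimulus: PMA with ionomycin | Compound dosing: One dose, 3 µM | Detection: Luciferase luminescence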
M1 antag: M1 muscarinic receptor (rat) antagonism; P08482; CHO-M1 cells, Fluo-4 calcium, ACh EC80 antagonist mode; hits give low values; B-score at 10 µM; 64,000 compounds, 3.4% hits; AID 628;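 active = calcium fluorescence response, raw or row-and-column corrected B-score, differing from the plate sample mean either way at a set confidence level, mostly lower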
HER2 expr 66K: Her2 kinase expression inhibition | P04626 | SKBR-3 HER2 protein level, AlphaScreen, 18-24 h; hits give low values | HER2 level % of control, % at 10 µM | 65,000 compounds, 0.69% hits;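 active = HER2 level under 5% of the carrier-only control; inconclusive = no clear call, values can overlap the other calls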;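 note: 100% = DMSO carrier and 0% = 500 nM PU-H71 HSP90 inhibitor; lower value means stronger loss of Her2 protein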
BAP1 inh conf: BAP1 (human) enzyme inhibition, confirmed; shares compounds with BAP1 inh; purified BAP1, Ub-ethyl ester hydrolysis, HPLC; hits give low values; % of control activity, % at 20 µM; 310 compounds, 8% hits;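 active = percent of control activity at or below 60%; inconclusive = HPLC trace unusable from injection failure or solvent front hiding peaks; inactive = the rest, plus ubiquitin peak ratio over a set limit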
Active calls of the source: *; i = inactive; u = inconclusive; x = not tested or not shown; + = active, no number.

SMILES | JNK3 inh | BAP1 inh | M1 agonist | HEK293 NFkB inh | M1 antag | HER2 expr 66K | BAP1 inh conf
COc1cc(OC)nc(NC(=O)CSc2nc3ccccc3o2)n1 | 1 | + | -0.5 | 4 | -0.056 | 130 | 84
Cc1ccc(S(=O)(=O)N(CCC#N)C2CCCCC2)cc1 | x | i | x | x | x | x | x
Cc1oc(-c2cccc(Cl)c2)nc1CN1CCC(C(=O)NCc2cccnc2)CC1 | -3 | i | -0.032 | 22 | -1.1 | 102 | x
N#Cc1c(NC(=O)CCN2C(=O)c3ccccc3C2=O)oc(-c2ccccc2)c1-c1ccccc1 | -4 | + | 0.95 | 24 | -0.56 | 85 | 50*
O=C(Nc1ccc(F)cc1F)c1cc2n(n1)C(C(F)(F)F)C1CCCCC1N2 (configuration not stated) | -4 | + | 0.69 | -13 | 0.93 | 63 | 117
O=C(CSc1nnc(-c2c[nH]c3ccccc23)o1)N1c2ccccc2CCc2ccccc21 | 2 | + | 0.61 | 6 | -0.22 | 88 | 94
NC(=O)c1c(N=c2oc3ccccc3cc2C(=O)Nc2ccccc2F)sc2c1CCCC2 | x | i | x | x | x | x | x
COc1ccccc1C(c1nnnn1CCc1ccccc1)N1CCN(c2ccccc2)CC1 (configuration not stated) | 0 | + | 0.43 | 8 | -0.076 | 172 | 89
C=CCn1c(=O)/c(=C/c2ccc(F)cc2)s/c1=C(\C#N)c1nnc2n1CCCCC2 | 1 | i | 0.89 | 3 | -1.5 | 75 | x
O=C(O)Cn1cc(C(=O)c2cccs2)c2ccccc21 | 14 | + | 0 | 12 | 1.2 | 80 | 148
Cn1c(=O)cc(NCc2ccccc2)[nH]c1=O | 2 | i | -0.62 | x | -0.16 | 121 | x
O=C(NCCN1CCOCC1)c1ccc2c(c1)N(Cc1ccccc1)CCS2 | -6 | i | -0.72 | 12 | -0.62 | 88 | x
Cc1ccc(CN(c2ccc(C(=O)N3CCCC3)cc2)S(C)(=O)=O)cc1 | -1 | i | 0.86 | 10 | 0.42 | 109 | x
CCC(c1nnnn1C1CCCC1)N(Cc1cccs1)Cc1cc2cc(C)ccc2[nH]c1=O (configuration not stated) | -4 | + | -0.2 | 14 | -0.41 | 43 | 76
CCOC(=O)c1c(NC(=O)CSc2nnc(CNc3ccc(F)cc3)o2)sc(C)c1C | -7 | + | -0.35 | 8 | 0.28 | 145 | u
O=C(Nc1nc(-c2cccs2)c(C(=O)C(F)(F)F)s1)c1ccc(F)cc1 | x | i | x | x | x | x | x
CCOC(=O)Cn1nnnc1CN(Cc1ccc(OC)cc1)Cc1cc2cc(CC)ccc2[nH]c1=O | 0 | + | -0.62 | 1 | -0.011 | 64 | 97
Cc1ccc(-n2ncc3c(=O)n(CC(=O)Nc4cccc(Cl)c4)cnc32)cc1C | -1 | + | -0.42 | 1 | -0.087 | 86 | 79
Cc1ccc(-n2nnnc2SCC(=O)Nc2cccc(NC(=O)c3ccco3)c2)cc1C | 4 | + | 0.62 | 8 | 0.013 | 118 | 92
NC(=O)c1c(N=c2oc3ccc(Cl)cc3cc2C(N)=O)sc2c1CCCC2 | x | i | x | x | x | x | x
COc1ccc(CNS(=O)(=O)c2ccc(S(=O)(=O)N3CCCCC3)cc2)cc1 | -3 | + | -0.34 | 18 | -1.2 | 102 | u
CC(=O)OC1c2c(ccc3ccc(=O)oc23)OC(C)(C)C1OC(=O)CC(C)C (configuration not stated) | 10 | + | -0.25 | 0 | 0.6 | 107 | 99
CCOC(=O)N1CCN(c2c(NCCN3CCN(Cc4ccccc4)CC3)c(=O)c2=O)CC1 | 2 | i | -0.95 | 0 | -0.6 | 88 | x
Cc1ccc2cc(CN(Cc3ccc(F)cc3)Cc3nnnn3C3CCCC3)c(=O)[nH]c2c1 | 2 | + | -1.2 | 14 | 0.71 | 87 | 86
Cc1cc(OCCNCCO)cc(C)c1Cl | -2 | i | -0.42 | 12 | -0.88 | 150 | x
SMILES | JNK3 inh | BAP1 inh | M1 agonist | HEK293 NFkB inh | M1 antag | HER2 expr 66K | BAP1 inh conf
COc1ccc(C2CC(C(F)(F)F)n3nc(C(=O)N4CCCCCC4)c(Cl)c3N2)cc1OC (configuration not stated) | x | i | x | x | x | x | x
Cc1ccc(NC(=O)N2CCC(C(=O)NCCC3=CCCCC3)CC2)cc1 | 4 | + | 1.3 | 3 | 0.38 | 103 | 67
Cc1ccc(CSc2nnc(-c3cccs3)n2C)cc1 | 2 | i | -0.4 | 14 | -0.23 | 96 | x
COc1cccc2sc(=NC(=O)c3ccc(C(C)(C)C)cc3)n(C)c12 | x | i | x | x | x | x | x
COC(=O)COC(=O)c1ccc(Oc2nc(OC)nc(N(C)C)n2)cc1 | 9 | i | -0.73 | -3 | -0.0064 | 114 | x
CCn1ncc(C2=NOC(C(=O)NCc3ccccc3)C2)c1C (configuration not stated) | 2 | i | 0.81 | 21 | 0.15 | 60 | x
Cc1ccc2cc(CN(Cc3ccccc3)Cc3nnnn3C3CCCC3)c(=O)[nH]c2c1 | -7 | + | 0.66 | 10 | 0.16 | 67 | 90
COc1ccc2oc(=Nc3cccc(F)c3)c(C(=O)Nc3ccccc3)cc2c1 | x | i | x | x | x | x | x
COc1ccc(-c2cc3c(=O)n(CC(=O)NC4CCN(Cc5ccccc5)CC4)ncn3n2)cc1 | -9 | + | 0.11 | -2 | -0.019 | 70 | 87
CCn1c(=O)c2cc(C(=O)N3CCOCC3)sc2c2ccccc21 | 2 | + | 0.55 | 2 | 0.87 | 68 | 83
COc1cc(NC(=O)c2cc3ccccc3o2)c(OC)cc1Br | -1 | + | -1.2 | 21 | 0.056 | 65 | 134
O=C(Nc1nc(-c2nc3ccccc3s2)cs1)c1ccc(S(=O)(=O)N2CCOCC2)cc1 | 0 | + | 1.5 | -16 | -0.55 | 74 | 109
CC(=O)N1CCN(c2ccc(Oc3ncnc4sccc34)cc2)CC1 | 5 | i | 0.69 | 22 | 1.7 | 94 | x
Cc1ccc2[nH]c(=O)c(C(c3nnnn3CCc3ccccc3)N3CCOCC3)cc2c1 (configuration not stated) | -5 | + | -0.23 | 6 | 0.28 | 92 | 90
C=CCn1c(-c2cc(OC)c(OC)c(OC)c2)n[nH]c1=S | 2 | + | 0.51 | 5 | -0.12 | 95 | 87
CC(=O)OC(=C(Cl)Cl)c1ccc(C(OC(C)=O)=C(Cl)Cl)cc1 | x | i | x | x | x | x | x
CCc1nc(SCC(=O)Nc2ccc3c(c2)OCCO3)c2oc3ccccc3c2n1 | 8 | + | -0.34 | 23 | 0.53 | 102 | u
COC1=Cc2c(ccc3ccc(=O)oc23)OC1(C)C | x | x | 0 | 18 | -0.33 | 189 | x
COc1cc(C(=O)NCc2ccco2)cc(OC)c1OC | -2 | i | 0.02 | 7 | -1.8 | 106 | x
